Assays:
[1] = molecular target: T1, Muscarinic acetylcholine receptor M1 (Homo sapiens) (UniProt P11229); assay: Displacement of [3H]NMS from human muscarinic M1 receptor expressed in CHO Flp-In cells after 1 hr by microbeta liquid scintillation counting-based radioligand binding assay; assay type: cell-based
T1 sequence (whole entry): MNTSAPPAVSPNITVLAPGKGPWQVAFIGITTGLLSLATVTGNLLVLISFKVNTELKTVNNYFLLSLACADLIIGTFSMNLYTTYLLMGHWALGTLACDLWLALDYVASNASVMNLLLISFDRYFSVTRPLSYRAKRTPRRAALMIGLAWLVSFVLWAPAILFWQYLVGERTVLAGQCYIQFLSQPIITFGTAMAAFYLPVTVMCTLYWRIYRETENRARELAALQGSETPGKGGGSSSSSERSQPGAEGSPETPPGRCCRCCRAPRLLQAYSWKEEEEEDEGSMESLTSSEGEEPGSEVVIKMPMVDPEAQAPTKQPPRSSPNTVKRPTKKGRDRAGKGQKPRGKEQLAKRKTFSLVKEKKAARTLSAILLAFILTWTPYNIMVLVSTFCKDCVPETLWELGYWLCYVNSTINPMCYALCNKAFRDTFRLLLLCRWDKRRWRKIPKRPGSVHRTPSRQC
How it was run: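 Intact adherent Flp-In CHO cells expressing hM1 (10⁴ cells/well), incubated with 0.2 nM [3H]NMS, varying ACh and modulator in HEPES-buffered saline pH 7.4 for 1 h at 37 °C. Washed with ice-cold 0.9% NaCl, then scintillation counted. Fitted to an allosteric ternary complex model with [3H]NMS KA 0.2 nM. Mean ± SEM, ≥3 experiments in duplicate.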

[2] = molecular target: T1, Muscarinic acetylcholine receptor M1 (Homo sapiens); assay: Positive allosteric modulation of human muscarinic M1 receptor expressed in CHO Flp-In cells assessed as functional cooperativity with acetylcholine measured as IP1 accumulation after 1 hr by HTRF method; assay type: cell-based
How it was run: (§1)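 Suspended Flp-In CHO cells stably expressing hM1, stimulated at 10⁶ cells/ml in HEPES buffer with 50 mM LiCl, pH 7.4, using increasing ACh with or without increasing modulator, 1 h at 37 °C, 5% CO2. IP1 read by HTRF (665/590 nm ratio). Curves fitted globally to the operational model of allosterism, with KB fixed from binding. Mean ± SEM, ≥3 experiments in duplicate.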

[3] = molecular target: T1, Muscarinic acetylcholine receptor M1 (Homo sapiens); assay: Allosteric agonist activity at human muscarinic M1 receptor expressed in CHO Flp-In cells assessed as intrinsic activity measured as IP1 accumulation after 1 hr by HTRF method; assay type: functional, cell-based; how it was run: as §1

Row | Kb [1] | pKb [1] | log(activity) [2] | Intrinsic activity [3] | log(IA) [3] | SMILES
1 | 14 µM | 4.86 | 0.75 | 0.5 | -0.3 | CCCCn1cc(-c2ccc(COc3ccccc3-c3ccn([C@H]4CCCC[C@@H]4O)c(=O)c3)cc2)cn1 (racemic)
2 | 23 µM | 4.64 | 1.78 | 0.3 | -0.52 | CCCn1cc(-c2ccc(COc3ccccc3-c3ccn([C@H]4CCCC[C@@H]4O)c(=O)c3)cc2)cn1 (racemic)
3 | 41 µM | 4.38 | 2.26 | 0.89 | -0.05 | CCn1cc(-c2ccc(COc3ccccc3-c3ccn([C@H]4CCCC[C@@H]4O)c(=O)c3)cc2)cn1 (racemic)
4 | 100 µM | 3.99 | 0.52 | 0.15 | -0.82 | COC(=O)c1cccc(COc2ccccc2-c2ccn([C@H]3CCCC[C@@H]3O)c(=O)c2)c1 (racemic)
5 | 65 µM | 4.19 | 0.84 | 1.45 | 0.16 | COc1cccc(COc2ccccc2-c2ccn([C@H]3CCCC[C@@H]3O)c(=O)c2)c1 (racemic)
6 | 66 µM | 4.18 | 1.44 | 0.44 | -0.36 | Cn1cc(-c2ccc(CNc3ccccc3-c3ccn([C@H]4CCCC[C@@H]4O)c(=O)c3)cc2)cn1 (racemic)
7 | 13 µM | 4.88 | 2.75 | 2.51 | 0.4 | Cn1cc(-c2ccc(COc3ccccc3-c3cc(=O)n([C@H]4CCCC[C@@H]4O)cn3)cc2)cn1 (racemic)
8 | 32 µM | 4.5 | 2.15 |  | -3 | Cn1cc(-c2ccc(COc3ccccc3-c3ccn([C@H]4CCCC[C@@H]4O)c(=O)c3)cn2)cn1 (racemic)
9 | 14 µM | 4.85 | 0.49 | 0.19 | -0.73 | N#Cc1ccc(COc2ccccc2-c2ccn([C@H]3CCCC[C@@H]3O)c(=O)c2)cc1 (racemic)
10 | 22 µM | 4.66 | 2.36 | 0.89 | 0.05 | NC(=O)c1ccc(COc2ccccc2-c2ccn([C@H]3CCCC[C@@H]3O)c(=O)c2)cc1 (racemic)
11 | 19 µM | 4.72 | 1.29 | 0.38 | -0.42 | O=c1cc(-c2ccccc2OCc2ccc(-c3cccnc3)cc2)ccn1[C@H]1CCCC[C@@H]1O (racemic)
12 | 11 µM | 4.95 | 1.01 | 0.43 | -0.37 | O=c1cc(-c2ccccc2OCc2ccc(-c3ccncc3)cc2)ccn1[C@H]1CCCC[C@@H]1O (racemic)
13 | 35 µM | 4.45 | 1.34 | 0.16 | -0.8 | O=c1cc(-c2ccccc2OCc2ccc(-c3cncnc3)cc2)ccn1[C@H]1CCCC[C@@H]1O (racemic)
14 | 7 µM | 5.13 | 0.58 |  | -3 | O=c1cc(-c2ccccc2OCc2ccc(-c3cnn(CC4CC4)c3)cc2)ccn1[C@H]1CCCC[C@@H]1O (racemic)
15 | 37 µM | 4.43 | 2.49 | 0.77 | -0.11 | O=c1cc(-c2ccccc2OCc2ccc(-c3cnn(CCO)c3)cc2)ccn1[C@H]1CCCC[C@@H]1O (racemic)
16 | 36 µM | 4.44 | 0.4 | 0.77 | -0.11 | O=c1cc(-c2ccccc2OCc2ccc(C(F)(F)F)cc2)ccn1[C@H]1CCCC[C@@H]1O (racemic)
17 | 41 µM | 4.38 | 0.85 | 0.78 | -0.11 | O=c1cc(-c2ccccc2OCc2cccc(F)c2)ccn1[C@H]1CCCC[C@@H]1O (racemic)
18 | 28 µM | 4.55 | 0.94 | 0.58 | -0.24 | O=c1cc(-c2ccccc2OCc2ccccc2)ccn1[C@H]1CCCC[C@@H]1O (racemic)
19 | 30 µM | 4.52 | 0.62 | 0.44 | -0.36 | O=c1cc(-c2ccccc2OCc2ccccc2F)ccn1[C@H]1CCCC[C@@H]1O (racemic)

More lines, now with the values behind:

Row | SMILES | Kb [1] | pKb [1] | log(activity) [2] | Intrinsic activity [3] | log(IA) [3]
20 | CC(C)n1cc(-c2ccc(COc3ccccc3-c3ccn([C@H]4CCCC[C@@H]4O)c(=O)c3)cc2)cn1 (racemic) | 27 µM | 4.57 | 1.93 | 0.47 | -0.33
21 | COC(=O)c1ccc(COc2ccccc2-c2ccn([C@H]3CCCC[C@@H]3O)c(=O)c2)cc1 (racemic) | 87 µM | 4.06 | 0.96 | 0.54 | -0.26
22 | COc1ccc(COc2ccccc2-c2ccn([C@H]3CCCC[C@@H]3O)c(=O)c2)cc1 (racemic) | 52 µM | 4.28 | 0.8 | 0.08 | -1.1
23 | Cn1cc(-c2ccc(COc3c(F)ccc(F)c3-c3ccn([C@H]4CCCC[C@@H]4O)c(=O)c3)cc2)cn1 (racemic) | 42 µM | 4.38 | -0.41 | 1.34 | 0.13
24 | Cn1cc(-c2ccc(COc3ccccc3-c3ccn([C@H]4CCCC[C@@H]4O)c(=O)c3)c(F)c2)cn1 (racemic) | 31 µM | 4.51 | 1.93 | 0.43 | -0.37
25 | N#Cc1cccc(COc2ccccc2-c2ccn([C@H]3CCCC[C@@H]3O)c(=O)c2)c1 (racemic) | 87 µM | 4.06 | 0.88 | 0.25 | -0.59
26 | NC(=O)c1cccc(COc2ccccc2-c2ccn([C@H]3CCCC[C@@H]3O)c(=O)c2)c1 (racemic) | 91 µM | 4.04 | 0.87 |  | -3
27 | O=C(O)c1cccc(COc2ccccc2-c2ccn([C@H]3CCCC[C@@H]3O)c(=O)c2)c1 (racemic) | 91 µM | 4.04 | 1.08 | 0.2 | -0.69
28 | O=c1cc(-c2ccccc2NCc2ccc(-c3cccnc3)cc2)ccn1[C@H]1CCCC[C@@H]1O (racemic) | 21 µM | 4.67 | 0.47 | 0.74 | -0.13
29 | O=c1cc(-c2ccccc2NCc2ccc(-c3cncnc3)cc2)ccn1[C@H]1CCCC[C@@H]1O (racemic) |  | 3.86 | 0.68 | 1.1 | 0.04
30 | O=c1cc(-c2ccccc2OCc2ccc(-c3ccccc3)cc2)ccn1[C@H]1CCCC[C@@H]1O (racemic) | 10 µM | 4.99 | 1.09 | 1.38 | 0.14
31 | O=c1cc(-c2ccccc2OCc2ccc(-c3cn[nH]c3)cc2)ccn1[C@H]1CCCC[C@@H]1O (racemic) | 28 µM | 4.56 | 0.68 | 1.1 | 0.04
32 | O=c1cc(-c2ccccc2OCc2ccc(-c3cnn(C4CCCC4)c3)cc2)ccn1[C@H]1CCCC[C@@H]1O (racemic) | 4 µM | 5.45 | 1.92 | 0.38 | -0.42
33 | O=c1cc(-c2ccccc2OCc2ccc(-c3cnn(C4CCCCC4)c3)cc2)ccn1[C@H]1CCCC[C@@H]1O (racemic) | 2 µM | 5.67 | 0.63 | 0.51 | -0.29
34 | O=c1cc(-c2ccccc2OCc2ccc(-c3ncco3)cc2)ccn1[C@H]1CCCC[C@@H]1O (racemic) | 28 µM | 4.56 | 1.61 | 0.57 | -0.24
35 | O=c1cc(-c2ccccc2OCc2ccc(-c3nccs3)cc2)ccn1[C@H]1CCCC[C@@H]1O (racemic) | 11 µM | 4.96 | 0.8 | 0.45 | -0.35
36 | O=c1cc(-c2ccccc2OCc2ccc(F)cc2)ccn1[C@H]1CCCC[C@@H]1O (racemic) | 60 µM | 4.22 | 1.15 | 1 | 0
37 | O=c1cc(-c2ccccc2OCc2cccc(C(F)(F)F)c2)ccn1[C@H]1CCCC[C@@H]1O (racemic) | 30 µM | 4.53 | 0 | 1.02 | 0.01
